Data as given in ChEMBL document CHEMBL3804828, “2,4,6-Triaminopyrimidine as a Novel Hinge Binder in a Series of PI3Kδ Selective Inhibitors” (J Med Chem, 2016).

Experiments:
Homo sapiens [1] = organism: Homo sapiens; assay: Selectivity ratio of IC50 for human recombinant PI3Kbeta to IC50 for human full length PI3Kdelta catalytic subunit/p85alpha
Outline: (§1)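 Ratio calculated from the isoform-specific PI3K IC50 values, with enzyme assays run in quadruplicate.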

[2] = Clearance in human hepatocytes at 1 uM by LC/MS/MS analysis; format: ADME, cell-based, Hepatocyte
Outline: (§2)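 Human hepatocytes, incubated with and without the aldehyde oxidase inhibitor raloxifene; predicted clearance calculated from turnover.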

Homo sapiens [3] = organism: Homo sapiens; assay: Selectivity ratio of IC50 for human full length PI3Kgamma to IC50 for human full length PI3Kdelta catalytic subunit/p85alpha; outline: as §1
[4] = target: PI3-kinase p110-delta/p85-alpha (Homo sapiens, UniProt O00329); assay: Inhibition human full length PI3Kdelta catalytic subunit/p85alpha assessed as formation of PIP3 after 30 mins by europium labeled GRP-based TR-FRET assay; format: protein-complex assay
Homo sapiens [5] = organism: Homo sapiens; assay: Selectivity ratio of IC50 for human full length PI3Kalpha catalytic subunit/p85alpha to IC50 for human full length PI3Kdelta catalytic subunit/p85alpha; outline: as §1
Hepatocyte = assay: Clearance in human hepatocytes at 1 uM by LC/MS/MS in presence of aldehyde oxidase inhibitor raloxifene; format: ADME, cell-based; outline: as §2

Sequence of PI3-kinase p110-delta/p85-alpha (P27986 whole entry): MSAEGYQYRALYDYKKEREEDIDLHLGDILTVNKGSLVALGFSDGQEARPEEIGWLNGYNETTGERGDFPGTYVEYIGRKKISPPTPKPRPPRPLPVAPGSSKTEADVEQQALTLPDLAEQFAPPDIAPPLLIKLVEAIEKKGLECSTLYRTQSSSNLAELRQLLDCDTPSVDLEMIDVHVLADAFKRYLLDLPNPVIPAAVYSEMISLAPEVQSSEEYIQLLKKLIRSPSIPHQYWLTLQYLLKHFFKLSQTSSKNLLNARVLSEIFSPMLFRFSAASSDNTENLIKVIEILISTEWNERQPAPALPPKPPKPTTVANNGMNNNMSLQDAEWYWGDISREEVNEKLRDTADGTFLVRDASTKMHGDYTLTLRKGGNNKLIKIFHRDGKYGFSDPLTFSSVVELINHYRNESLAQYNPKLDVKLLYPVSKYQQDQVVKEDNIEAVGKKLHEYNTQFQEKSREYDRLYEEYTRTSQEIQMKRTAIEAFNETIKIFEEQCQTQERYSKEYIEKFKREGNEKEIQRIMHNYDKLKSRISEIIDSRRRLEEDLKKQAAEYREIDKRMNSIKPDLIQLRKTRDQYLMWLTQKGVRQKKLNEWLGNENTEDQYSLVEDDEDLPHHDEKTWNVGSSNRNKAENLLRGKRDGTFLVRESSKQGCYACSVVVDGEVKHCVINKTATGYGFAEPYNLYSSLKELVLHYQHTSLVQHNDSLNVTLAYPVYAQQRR
Sequence of PI3-kinase p110-delta/p85-alpha (O00329 whole entry): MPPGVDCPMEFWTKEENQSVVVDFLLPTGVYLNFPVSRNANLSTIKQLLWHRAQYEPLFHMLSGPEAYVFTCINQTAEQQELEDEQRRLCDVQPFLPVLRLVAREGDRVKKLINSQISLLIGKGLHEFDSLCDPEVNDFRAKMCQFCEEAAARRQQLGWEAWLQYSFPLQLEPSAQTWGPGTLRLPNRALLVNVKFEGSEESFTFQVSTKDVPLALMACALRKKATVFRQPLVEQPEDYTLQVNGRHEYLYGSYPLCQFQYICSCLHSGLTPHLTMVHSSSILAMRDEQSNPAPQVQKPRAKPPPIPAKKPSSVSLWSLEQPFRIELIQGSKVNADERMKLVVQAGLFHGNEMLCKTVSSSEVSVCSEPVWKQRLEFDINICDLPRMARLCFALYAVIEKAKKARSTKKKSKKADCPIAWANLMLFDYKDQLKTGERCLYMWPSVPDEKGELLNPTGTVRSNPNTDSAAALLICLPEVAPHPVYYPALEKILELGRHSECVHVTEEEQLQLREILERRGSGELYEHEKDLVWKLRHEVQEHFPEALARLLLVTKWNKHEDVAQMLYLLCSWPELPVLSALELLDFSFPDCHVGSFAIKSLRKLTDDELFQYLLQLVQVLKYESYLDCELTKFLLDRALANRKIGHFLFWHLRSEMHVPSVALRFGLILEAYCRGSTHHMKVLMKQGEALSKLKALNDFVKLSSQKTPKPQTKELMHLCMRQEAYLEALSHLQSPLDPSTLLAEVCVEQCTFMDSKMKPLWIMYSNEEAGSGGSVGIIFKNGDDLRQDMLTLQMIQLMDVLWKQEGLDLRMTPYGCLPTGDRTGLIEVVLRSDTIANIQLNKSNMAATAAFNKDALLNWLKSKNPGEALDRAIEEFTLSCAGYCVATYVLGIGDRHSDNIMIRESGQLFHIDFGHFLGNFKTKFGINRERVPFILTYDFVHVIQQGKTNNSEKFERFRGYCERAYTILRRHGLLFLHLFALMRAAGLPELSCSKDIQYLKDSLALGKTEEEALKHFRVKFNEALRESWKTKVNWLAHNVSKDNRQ

SMILES	Ratio IC50 (Homo sapiens [1])	CLhep predicted at 1 µM [2]	Ratio IC50 (Homo sapiens [3])	IC50 [4]	Ratio IC50 (Homo sapiens [5])	CLH (Hepatocyte)
C#Cc1c(N)ncnc1N[C@@H](C)c1nc2cccc(Cl)c2c(=O)n1-c1ccccc1	490	11 mL/min/kg	1900	0.1 nM	9700	–
C[C@H](Nc1nc(N)nc(N)c1C#N)c1nc2cccc(Cl)c2c(=O)n1-c1cccc(C#N)c1	340	–	90	1.9 nM	1700	–
C[C@H](Nc1ncnc(N)c1C#Cc1cn[nH]c1)c1nc2cccc(Cl)c2c(=O)n1-c1ccccc1	260	–	230	0.3 nM	1500	–
COc1c(N)ncnc1N[C@@H](C)c1nc2cccc(Cl)c2c(=O)n1-c1ccccc1	> 251	–	> 251	39 nM	> 251	–
C[C@H](Nc1ncnc(N)c1C#Cc1cnccn1)c1nc2cccc(Cl)c2c(=O)n1-c1ccccc1	52	–	512	0.4 nM	3200	–
C[C@H](Nc1nc(N)nc(N)c1Cl)c1nc2cccc(Cl)c2c(=O)n1-c1ccccc1	370	10.8 mL/min/kg	200	0.9 nM	2700	–
C[C@H](Nc1nc(N)nc(Cl)c1C#N)c1nc2cccc(Cl)c2c(=O)n1-c1ccccc1	100	13.7 mL/min/kg	25	1 nM	530	–
C[C@H](Nc1nc(N)nc(N)c1C#N)c1nc2ccc(F)cc2c(=O)n1-c1cc(F)cc(F)c1	520	4.83 mL/min/kg	160	4.8 nM	600	–
C[C@H](Nc1ncnc(N)c1C(F)(F)F)c1nc2cccc(Cl)c2c(=O)n1-c1ccccc1	340	9.83 mL/min/kg	560	1.8 nM	1200	2 mL/min/kg
C[C@H](Nc1ncnc(N)c1C#Cc1ccccc1)c1nc2cccc(Cl)c2c(=O)n1-c1ccccc1	120	–	320	0.3 nM	1600	–
C[C@H](Nc1ncnc(N)c1C#Cc1cccnn1)c1nc2cccc(Cl)c2c(=O)n1-c1ccccc1	30	–	> 42	240 nM	> 42	–
C[C@H](Nc1ncncc1C#N)c1nc2cccc(Cl)c2c(=O)n1-c1ccccc1	460	–	370	8 nM	1200	–
C[C@H](Nc1nc(N)nc(N)c1C#N)c1nc2cccc(Cl)c2c(=O)n1-c1cc(C#N)cc(C#N)c1	> 68	–	> 68	150 nM	> 68	–
C[C@H](Nc1nc(N)nc(N)c1C#N)c1nc2cccc(Cl)c2c(=O)n1-c1cc(F)cc(F)c1	520	13.5 mL/min/kg	110	0.47 nM	2600	–
C[C@H](Nc1nc(N)nc(N)c1C#N)c1nc2cccc(Cl)c2c(=O)n1-c1cc(Cl)cc(C(F)F)c1	220	–	220	1.5 nM	850	–
C[C@H](Nc1ncnc(N)c1C#Cc1cccnc1)c1nc2cccc(Cl)c2c(=O)n1-c1ccccc1	240	–	100	0.5 nM	620	–
C[C@H](Nc1nc(N)ncc1C#N)c1nc2cccc(Cl)c2c(=O)n1-c1ccccc1	170	–	15	2.5 nM	530	–
C[C@H](Nc1nc(N)nc(N)c1C#N)c1nc2ccccc2c(=O)n1-c1cc(F)cc(F)c1	290	2.83 mL/min/kg	75	15 nM	530	–
C[C@H](Nc1nc(N)nc(N)c1C#N)c1nc2ccc(F)c(Cl)c2c(=O)n1-c1cc(F)cc(F)c1	470	6.5 mL/min/kg	74	2.9 nM	780	–

SMILES	Ratio IC50 (Homo sapiens [1])	CLhep predicted at 1 µM [2]	Ratio IC50 (Homo sapiens [3])	IC50 [4]	Ratio IC50 (Homo sapiens [5])	CLH (Hepatocyte)
C[C@H](Nc1ccncn1)c1nc2cccc(Cl)c2c(=O)n1-c1ccccc1	> 6	–	> 6	1700 nM	> 6	–
C[C@H](Nc1nc(N)nc(N)c1C#N)c1nc2c(F)cccc2c(=O)n1-c1cc(F)cc(F)c1	920	8.83 mL/min/kg	130	3.5 nM	810	–
C[C@H](Nc1nc(N)nc(N)c1C#N)c1nc2c(C#N)cccc2c(=O)n1-c1cc(F)cc(F)c1	1200	8.33 mL/min/kg	800	5.9 nM	1700	–
C[C@H](Nc1nc(N)nc(N)c1C#N)c1nc2cccc(Cl)c2c(=O)n1-c1ccccc1	80	3.5 mL/min/kg	60	0.1 nM	2200	1.7 mL/min/kg
C[C@H](Nc1ccnc(N)c1C#N)c1nc2cccc(Cl)c2c(=O)n1-c1ccccc1	> 340	–	> 340	30 nM	> 340	–
Cc1c(N)ncnc1N[C@@H](C)c1nc2cccc(Cl)c2c(=O)n1-c1ccccc1	380	12.2 mL/min/kg	700	14 nM	700	4.17 mL/min/kg
[2H]c1nc(N)c(C#N)c(N[C@@H](C)c2nc3cccc(Cl)c3c(=O)n2-c2ccccc2)n1	–	8.33 mL/min/kg	–	1.2 nM	–	1.7 mL/min/kg
C[C@H](Nc1nc(Cl)nc(N)c1C#N)c1nc2cccc(Cl)c2c(=O)n1-c1ccccc1	180	9.83 mL/min/kg	37	4.3 nM	720	–
C[C@H](Nc1ncnc(N)c1C(N)=O)c1nc2cccc(Cl)c2c(=O)n1-c1ccccc1	310	4.5 mL/min/kg	310	11 nM	860	1.3 mL/min/kg
C[C@H](Nc1nc(N)nc(N)c1C#N)c1nc2cccc(Cl)c2c(=O)n1-c1cccc(CC(F)F)c1	230	–	120	1.6 nM	1400	–
C[C@H](Nc1nc(N)nc(N)c1C#N)c1nc2cccc(Cl)c2c(=O)n1-c1ccc(F)cc1	4	–	2	2 nM	64	–
C[C@H](Nc1nc(N)nc(N)c1C#N)c1nc2cccc(Cl)c2c(=O)n1-c1cccc(F)c1	550	–	90	0.15 nM	3100	–
C[C@H](Nc1nc(N)nc(N)c1C#N)c1nc2cccc(Cl)c2c(=O)n1-c1cccc(C(F)(F)F)c1	230	–	57	3.6 nM	1100	–
C[C@H](Nc1nc(N)nc(N)c1C#N)c1nc2cccc(Cl)c2c(=O)n1-c1cccc(Cl)c1	140	–	70	0.45 nM	530	–
C[C@H](Nc1cc(N)ncn1)c1nc2cccc(Cl)c2c(=O)n1-c1ccccc1	> 100	–	> 100	99 nM	> 100	–
COc1cccc(-n2c([C@H](C)Nc3nc(N)nc(N)c3C#N)nc3cccc(Cl)c3c2=O)c1	330	–	70	0.9 nM	1100	–
C[C@H](Nc1nc(N)nc(N)c1C#N)c1nc2cccc(Cl)c2c(=O)n1-c1cccc(C(F)F)c1	190	–	210	0.54 nM	1800	–
Cc1nc(N)nc(N[C@@H](C)c2nc3cccc(Cl)c3c(=O)n2-c2ccccc2)c1C#N	100	17.5 mL/min/kg	40	0.13 nM	1900	–
